Measured values published in ChEMBL document CHEMBL1151437, “Activity of a potent hepatitis C virus polymerase inhibitor in the chimpanzee model” (Antimicrob Agents Chemother, 2007).

Tests used:
[1] = system: Hepatitis C virus; test: Antiviral activity against HCV 1a H77 with NS5B polymerase G554D mutation infected in chimpanzee measured on day 2; assay type: functional, organism-based, Hepacivirus hominis; settings: genotype 1a H77, 48 h
[2] = Half life in rat at 5 mg/kg, po; assay type: ADME, organism-based; set-up: dose 5 mg/kg, route oral; settings: in vivo
Method in brief: (§1)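 Rats, dogs and monkeys received one oral 5 mg/kg dose in polyethylene glycol 400. Serum was sampled at 0.3, 0.5, 1, 2, 4, 6, 9, 12 and 24 h. Plasma drug was extracted by acetonitrile protein precipitation with internal standard and quantified by LC-MS against spiked standards (peak-area ratio, linear regression). Limit of quantitation was about 20 ng/ml.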

[3] = Cmax in rat at 5 mg/kg, po; assay type: ADME, organism-based; set-up: dose 5 mg/kg, route oral; settings: in vivo; method in brief: as §1
[4] = Tmax in rat at 5 mg/kg, po; assay type: ADME, organism-based; set-up: dose 5 mg/kg, route oral; settings: in vivo; method in brief: as §1
[5] = system: Hepatitis C virus; test: Antiviral activity against HCV 1b strain N with NS5B polymerase C316Y mutation infected in chimpanzee measured on day 2; assay type: functional, organism-based, Hepacivirus hominis; settings: genotype 1b strain N, 48 h
[6] = system: Hepatitis C virus; test: Antiviral activity against HCV 1b strain N after 4 days by RT-PCR in presence of 40% human serum; assay type: functional, organism-based, Hepacivirus hominis; settings: genotype 1b strain N, 96 h
Method in brief: (§2)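 They were exposed for 4 days to half-log inhibitor dilutions in medium with 5% FBS plus 40% human serum, to assess protein binding. Replicon RNA copy number was then measured by TaqMan real-time RT-PCR on extracted total RNA.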

[7] = system: Hepatitis C virus; test: Drug resistance, ratio of EC50 for HCV 1b strain N with NS5B polymerase C316Y mutation to EC50 for wild type HCV 1b strain N infected in chimpanzee measured on day 2; assay type: functional, Hepacivirus hominis, genotype 1b strain N
[8] = Half life in dog at 5 mg/kg, po; assay type: ADME, organism-based, Canis lupus familiaris; set-up: dose 5 mg/kg, route oral; settings: in vivo; method in brief: as §1
[9] = system: Hepatitis C virus; test: Inhibition of HCV 1b strain N NS5B polymerase by [3H]UTP incorporation assay; set-up: species or system Hepatitis C virus subtype 1b
[10] = Cmax in HCV 1a H77 infected chimpanzee at 30 mg/kg, po BID for 14 days measured after 2 hrs of postdose; assay type: ADME, organism-based, Pan troglodytes; set-up: dose 30 mg/kg, route oral; settings: in vivo
Method in brief: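 Chimpanzees were dosed orally at 30 mg/kg BID for 14 days. Plasma drug was measured by LC-MS. For the genotype 1a animal, the value is the mean of three samples taken 2 h after the a.m. dose on days 2, 3 and 4.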

[11] = system: Hepatitis C virus; test: Drug resistance, ratio of EC50 for HCV 1b strain N with NS5B polymerase C316Y mutation to EC50 for wild type HCV 1b strain N infected in chimpanzee measured on day 28; assay type: functional, Hepacivirus hominis, genotype 1b strain N
[12] = system: Hepatitis C virus; test: Ratio of EC50 for HCV 1b strain N in presence of 40% human serum to EC50 for HCV 1b strain N in absence of human serum; assay type: functional, Hepacivirus hominis, genotype 1b strain N
Method in brief: (§3)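 Cells carrying the subgenomic replicon (genotype 1b strain N, or chimeric 1a H77/1b Con1) were maintained in DMEM with 10% FBS and 400 µg/ml G418. The next day they were given medium with 5% FBS and half-log inhibitor dilutions, with or without 40% human serum, for 4 days. Replicon RNA copy number was measured by TaqMan RT-PCR.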

[13] = system: Hepatitis C virus; test: Antiviral activity against HCV 1a H77 with NS5B polymerase G554D mutation infected in chimpanzee measured on day 16; assay type: functional, organism-based, Hepacivirus hominis; settings: genotype 1a H77, 384 h
[14] = system: Hepatitis C virus; test: Ratio of EC50 for HCV 1a H77 in presence of 40% human serum to EC50 for HCV 1a H77 in absence of human serum; assay type: functional, Hepacivirus hominis, genotype 1a H77; method in brief: as §3
[15] = Oral bioavailability in rat at 5 mg/kg; assay type: ADME, organism-based; settings: in vivo
[16] = Half life in monkey at 5 mg/kg, po; assay type: ADME, organism-based, Macaca mulatta; set-up: dose 5 mg/kg, route oral; settings: rhesus monkey, in vivo; method in brief: as §1
[17] = Cmax in HCV 1b strain N infected chimpanzee at 30 mg/kg, po BID for 14 days measured after 2 hrs of postdose; assay type: ADME, organism-based, Pan troglodytes; set-up: dose 30 mg/kg, route oral; settings: in vivo
[18] = system: Hepatitis C virus; test: Antiviral activity against HCV 1b strain N with NS5B polymerase C316Y mutation infected in chimpanzee measured on day 11; assay type: functional, organism-based, Hepacivirus hominis; settings: genotype 1b strain N, 264 h
[19] = system: Hepatitis C virus; test: Antiviral activity against HCV 1b strain N after 4 days by RT-PCR; assay type: functional, organism-based, Hepacivirus hominis; settings: genotype 1b strain N, 96 h
Method in brief: (§4)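 Subgenomic replicon cells (genotype 1b strain N, or chimeric 1a H77/1b Con1) grown in DMEM with 10% FBS and 400 µg/ml G418. Next day, the medium was switched to 5% FBS with inhibitor in half-log dilutions. After 4 days, total RNA was extracted and replicon RNA copies were counted by TaqMan real-time RT-PCR. Potency came from the fall in copy number.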

[20] = system: Hepatitis C virus; test: Antiviral activity against wild type HCV 1b strain N infected in chimpanzee; assay type: functional, organism-based, Hepacivirus hominis; settings: genotype 1b strain N
[21] = Cmax in monkey at 5 mg/kg, po; assay type: ADME, organism-based, Macaca mulatta; set-up: dose 5 mg/kg, route oral; settings: rhesus monkey, in vivo; method in brief: as §1
[22] = system: Hepatitis C virus; test: Antiviral activity against HCV 1a H77 infected in chimpanzee assessed as reduction in viral load at 30 mg/kg, po BID for 14 days measured on day 2 postdosing; assay type: functional, Hepacivirus hominis, genotype 1a H77
Method in brief: (§5)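 One chimpanzee infected with genotype 1a and one with genotype 1b were dosed orally with 30 mg/kg BID for 14 days. Serum viral load was measured by TaqMan quantitative RT-PCR. A pretreatment serum sample (day 0) served as the baseline.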

[23] = system: Hepatitis C virus; test: Antiviral activity against HCV 1b strain N infected in chimpanzee assessed as reduction in viral load at 30 mg/kg, po BID for 14 days measured on day 2 postdosing; assay type: functional, Hepacivirus hominis, genotype 1b strain N; method in brief: as §5
[24] = AUC in monkey at 5 mg/kg, po; assay type: ADME, organism-based, Macaca mulatta; set-up: dose 5 mg/kg, route oral; settings: rhesus monkey, plasma; method in brief: as §1
[25] = system: Hepatitis C virus; test: Antiviral activity against HCV 1a H77 after 4 days by RT-PCR; assay type: functional, organism-based, Hepacivirus hominis; settings: genotype 1a H77, 96 h; method in brief: as §4
[26] = system: Hepatitis C virus; test: Antiviral activity against HCV 1b strain N with NS5B polymerase C316Y mutation infected in chimpanzee measured on day 5; assay type: functional, organism-based, Hepacivirus hominis; settings: genotype 1b strain N, 120 h
[27] = system: Hepatitis C virus; test: Antiviral activity against HCV 1a H77 with NS5B polymerase G554D mutation infected in chimpanzee measured on day 5; assay type: functional, organism-based, Hepacivirus hominis; settings: genotype 1a H77, 120 h
[28] = system: Hepatitis C virus; test: Drug resistance, ratio of EC50 for HCV 1a H77 with NS5B polymerase G554D mutation to EC50 for wild type HCV 1a H77 infected in chimpanzee measured on day 16; assay type: functional, Hepacivirus hominis, genotype 1a H77
[29] = system: Hepatitis C virus; test: Antiviral activity against HCV 1b strain N with NS5B polymerase C316Y mutation infected in chimpanzee measured on day 28; assay type: functional, organism-based, Hepacivirus hominis; settings: genotype 1b strain N, 672 h
[30] = system: Hepatitis C virus; test: Drug resistance, ratio of EC50 for HCV 1a H77 with NS5B polymerase G554D mutation to EC50 for wild type HCV 1a H77 infected in chimpanzee measured on day 2; assay type: functional, Hepacivirus hominis, genotype 1a H77
[31] = system: Hepatitis C virus; test: Drug resistance, ratio of EC50 for HCV 1b strain N with NS5B polymerase C316Y mutation to EC50 for wild type HCV 1b strain N infected in chimpanzee measured on day 11; assay type: functional, Hepacivirus hominis, genotype 1b strain N
[32] = Oral bioavailability in monkey at 5 mg/kg; assay type: ADME, organism-based, Macaca mulatta; settings: rhesus monkey, in vivo
[33] = AUC in dog at 5 mg/kg, po; assay type: ADME, organism-based, Canis lupus familiaris; set-up: dose 5 mg/kg, route oral; settings: plasma; method in brief: as §1
[34] = system: Hepatitis C virus; test: Antiviral activity against HCV 1a H77 with NS5B polymerase Y448C mutation infected in chimpanzee measured on day 28; assay type: functional, organism-based, Hepacivirus hominis; settings: genotype 1a H77, 672 h
[35] = Tmax in monkey at 5 mg/kg, po; assay type: ADME, organism-based, Macaca mulatta; set-up: dose 5 mg/kg, route oral; settings: rhesus monkey, in vivo; method in brief: as §1
[36] = Inhibition of HCV 1a H77 NS5B polymerase by [3H]UTP incorporation assay; set-up: species or system Hepatitis C virus (isolate H77)
[37] = Tmax in dog at 5 mg/kg, po; assay type: ADME, organism-based, Canis lupus familiaris; set-up: dose 5 mg/kg, route oral; settings: in vivo; method in brief: as §1
[38] = Oral bioavailability in dog at 5 mg/kg; assay type: ADME, organism-based, Canis lupus familiaris; settings: in vivo
[39] = system: Hepatitis C virus; test: Drug resistance, ratio of EC50 for HCV 1a H77 with NS5B polymerase G554D mutation to EC50 for wild type HCV 1a H77 infected in chimpanzee measured on day 5; assay type: functional, Hepacivirus hominis, genotype 1a H77
[40] = Cmax in dog at 5 mg/kg, po; assay type: ADME, organism-based, Canis lupus familiaris; set-up: dose 5 mg/kg, route oral; settings: in vivo; method in brief: as §1
[41] = system: Hepatitis C virus; test: Antiviral activity against HCV 1a H77 after 4 days by RT-PCR in presence of 40% human serum; assay type: functional, organism-based, Hepacivirus hominis; settings: genotype 1a H77, 96 h; method in brief: as §2
[42] = AUC in rat at 5 mg/kg, po; assay type: ADME, organism-based; set-up: dose 5 mg/kg, route oral; settings: plasma; method in brief: as §1
[43] = system: Hepatitis C virus; test: Drug resistance, ratio of EC50 for HCV 1b strain N with NS5B polymerase C316Y mutation to EC50 for wild type HCV 1b strain N infected in chimpanzee measured on day 5; assay type: functional, Hepacivirus hominis, genotype 1b strain N
[44] = system: Hepatitis C virus; test: Drug resistance, ratio of EC50 for HCV 1a H77 with NS5B polymerase Y448C mutation to EC50 for wild type HCV 1a H77 infected in chimpanzee measured on day 28; assay type: functional, Hepacivirus hominis, genotype 1a H77

## CC(C)CC[C@@]1(C)C(=O)C(C2=NS(=O)(=O)c3cc(NS(C)(=O)=O)ccc3N2)=C(O)c2ccccc21
[1]
  EC50: 7.7 nM
[2]
  half-life: 7.6 h
[3]
  Cmax: 310 ng/mL
[4]
  Tmax: 4.2 h
[5]
  EC50: 25 nM
[6]
  EC50: 42 nM
[7]
  fold change (FC): 28
[8]
  half-life: 10.7 h
[9]
  IC50: 0.33 nM
[10]
  Cmax: 5490 ng/mL
[11]
  fold change (FC): 389
[12]
  fold change (FC): 15
[13]
  EC50: 13.8 nM
[14]
  fold change (FC): 13
[15]
  bioavailability: 62.7%
[16]
  half-life: 1.9 h
[17]
  Cmax: 8590 ng/mL
[18]
  EC50: 1800 nM
[19]
  EC50: 3 nM
[20]
  EC50: 0.9 nM
[21]
  Cmax: 520 ng/mL
[22]
  log10cfu: 1.4 /ml
[23]
  log10cfu: 2.5 /ml
[24]
  AUC: 1500 ng·h/mL
[25]
  EC50: 11 nM
[26]
  EC50: 1200 nM
[27]
  EC50: 4.5 nM
[28]
  fold change (FC): 3.9
[29]
  EC50: 350 nM
[30]
  fold change (FC): 2.2
[31]
  fold change (FC): 2000
[32]
  bioavailability: 15.2%
[33]
  AUC: 10500 ng·h/mL
[34]
  EC50: 8.2 nM
[35]
  Tmax: 2.7 h
[36]
  IC50: 1.25 nM
[37]
  Tmax: 0.4 h
[38]
  bioavailability: 89.3%
[39]
  fold change (FC): 1.3
[40]
  Cmax: 1940 ng/mL
[41]
  EC50: 143 nM
[42]
  AUC: 3300 ng·h/mL
[43]
  fold change (FC): 1330
[44]
  fold change (FC): 2.3
